Assay [1] deals with CDK2/Cyclin A2 (Homo sapiens) (UniProt P24941+P20248). As to the kind of experiment: Inhibition of human CDK2/Cyclin A assessed as residual activity at 16 uM relative to control. It is filed as protein-complex assay.
Assay [2] addresses T1, Putative casein kinase I (Leishmania major) (UniProt O96999).
T1 sequence (whole entry): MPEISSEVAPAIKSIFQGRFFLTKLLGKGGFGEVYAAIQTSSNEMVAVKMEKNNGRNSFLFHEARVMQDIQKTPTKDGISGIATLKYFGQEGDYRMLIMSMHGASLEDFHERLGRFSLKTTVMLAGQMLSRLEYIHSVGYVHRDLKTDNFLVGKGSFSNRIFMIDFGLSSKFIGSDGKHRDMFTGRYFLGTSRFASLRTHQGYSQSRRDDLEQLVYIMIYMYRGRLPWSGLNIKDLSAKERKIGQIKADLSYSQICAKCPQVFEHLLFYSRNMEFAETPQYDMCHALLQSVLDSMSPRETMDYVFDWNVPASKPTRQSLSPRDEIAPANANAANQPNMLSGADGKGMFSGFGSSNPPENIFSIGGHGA
As to the kind of experiment: Inhibition of Leishmania major CK1 assessed as residual activity at 16 uM relative to control.

Assay [3] deals with Enterococcus faecalis. As to the kind of experiment: Antibacterial activity against Enterococcus faecalis ATCC 29212 at 2 to 256 ug/ml measured after 24 hrs. It counts as functional, organism-based. An outline of the steps:
(§1)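 Stock: 2.7 mg compound in 100 µL DMSO, then diluted with 900 µL distilled water. Working solutions at 256, 128, 64, 32, 16, 8, 4 and 2 µg/mL; 20 µL of each went into 178 µL Mueller-Hinton broth. Inoculum: 2 µL overnight culture at 0.5 McFarland (1.5*10⁸ CFU/mL). Controls: DMSO–water growth and sterility. Incubation 24 h at 37 °C; wells scored by eye as clear or turbid.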

The target in assay [4] is Cyclin-dependent kinase 5/CDK5 activator 1 (Homo sapiens) (UniProt Q00535+Q15078). As to the kind of experiment: Inhibition of human CDK5/p25 assessed as residual activity at 16 uM relative to control. It counts as protein-complex assay.
Assay [5] deals with Pseudomonas aeruginosa. As to the kind of experiment: Antibacterial activity against Pseudomonas aeruginosa ATCC […] at 2 to 256 ug/ml measured after 24 hrs. It counts as functional, organism-based. The essentials: as §1
In assay [6] the test system is Streptococcus pneumoniae. As to the kind of experiment: Antibacterial activity against Streptococcus pneumoniae ATCC 49619 at 2 to 256 ug/ml measured after 24 hrs. It is filed as functional, organism-based. The essentials: as §1
Assay [7] has as its system Leishmania donovani. As to the kind of experiment: Inhibition of Leishmania donovani TLK assessed as residual activity at 16 uM relative to control.
The target in assay [8] is Aurora kinase B (Homo sapiens) (UniProt Q96GD4). As to the kind of experiment: Inhibition of human Aurora-B assessed as residual activity at 16 uM relative to control.
Assay [9] deals with Receptor-interacting serine/threonine-protein kinase 3 (Homo sapiens) (UniProt Q9Y572). As to the kind of experiment: Inhibition of human RIPK3 assessed as residual activity at 16 uM relative to control.
For assay [10], the target named is Glycogen synthase kinase-3 (Sus scrofa) (UniProt B2LUN4+I6LNT8). As to the kind of experiment: Inhibition of pig GSK3 alpha/beta assessed as residual activity at 16 uM relative to control. It is filed as protein assay.
The subject of assay [11] is Escherichia coli. As to the kind of experiment: Antibacterial activity against Escherichia coli ATCC 35218 at 2 to 256 ug/ml measured after 24 hrs. It counts as functional, organism-based. The essentials:
as §1

The test system of assay [12] is Klebsiella pneumoniae. As to the kind of experiment: Antibacterial activity against Klebsiella pneumoniae ATCC 700603 at 2 to 256 ug/ml measured after 24 hrs. It counts as functional, organism-based. An outline of the steps: as §1
Assay [13] deals with T2, Serine/threonine-protein kinase haspin (Homo sapiens) (UniProt Q8TF76).
T2 sequence (whole entry): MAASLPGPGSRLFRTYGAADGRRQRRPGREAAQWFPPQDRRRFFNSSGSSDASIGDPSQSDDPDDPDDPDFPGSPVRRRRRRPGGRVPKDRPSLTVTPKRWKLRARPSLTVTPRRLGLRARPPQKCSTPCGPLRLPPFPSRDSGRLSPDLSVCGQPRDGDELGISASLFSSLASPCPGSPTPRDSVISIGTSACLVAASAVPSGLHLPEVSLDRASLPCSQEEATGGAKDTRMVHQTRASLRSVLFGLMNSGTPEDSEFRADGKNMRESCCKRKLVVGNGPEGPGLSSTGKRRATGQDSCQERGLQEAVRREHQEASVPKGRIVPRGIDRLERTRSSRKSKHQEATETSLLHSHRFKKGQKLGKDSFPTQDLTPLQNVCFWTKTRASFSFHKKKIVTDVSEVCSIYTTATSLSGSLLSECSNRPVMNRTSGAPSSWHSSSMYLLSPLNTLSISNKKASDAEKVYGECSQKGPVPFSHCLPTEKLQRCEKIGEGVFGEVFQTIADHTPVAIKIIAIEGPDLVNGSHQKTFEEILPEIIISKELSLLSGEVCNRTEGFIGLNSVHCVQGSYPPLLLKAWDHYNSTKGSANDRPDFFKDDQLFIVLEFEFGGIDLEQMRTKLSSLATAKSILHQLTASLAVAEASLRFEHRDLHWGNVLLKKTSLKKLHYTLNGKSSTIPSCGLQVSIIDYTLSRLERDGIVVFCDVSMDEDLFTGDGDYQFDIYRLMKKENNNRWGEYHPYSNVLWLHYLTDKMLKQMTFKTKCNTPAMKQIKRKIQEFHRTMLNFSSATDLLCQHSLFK
As to the kind of experiment: Inhibition of human haspin assessed as residual activity at 16 uM relative to control.

Assay [14] has as its target Serine/threonine-protein kinase pim-1 (Homo sapiens) (UniProt P11309). As to the kind of experiment: Inhibition of human Pim1 assessed as residual activity at 16 uM relative to control.
Assay [15] concerns U-87 MG. As to the kind of experiment: Cytotoxicity against human U87MG cells up to 100 uM. It is filed as functional, cell-based. The conditions noted are these: U-87MG ATCC.
The target of assay [16] is CDK9/cyclin T1 (Homo sapiens) (UniProt O60563+P50750). As to the kind of experiment: Inhibition of human CDK9/Cyclin T assessed as residual activity at 16 uM relative to control. It counts as protein-complex assay.
For assay [17], the system named is HCT-116. As to the kind of experiment: Cytotoxicity against human HCT116 cells up to 100 uM. It is filed as functional, cell-based.
The target in assay [18] is Dual specificity tyrosine-phosphorylation-regulated kinase 1A (Rattus norvegicus) (UniProt Q63470). As to the kind of experiment: Inhibition of rat DYRK1A assessed as residual activity at 16 uM relative to control.

Active and inactive are the calls of the source. The rule behind the calls is not given here.

Sequence of Receptor-interacting serine/threonine-protein kinase 3 (Homo sapiens) (Q9Y572 whole entry, looked up): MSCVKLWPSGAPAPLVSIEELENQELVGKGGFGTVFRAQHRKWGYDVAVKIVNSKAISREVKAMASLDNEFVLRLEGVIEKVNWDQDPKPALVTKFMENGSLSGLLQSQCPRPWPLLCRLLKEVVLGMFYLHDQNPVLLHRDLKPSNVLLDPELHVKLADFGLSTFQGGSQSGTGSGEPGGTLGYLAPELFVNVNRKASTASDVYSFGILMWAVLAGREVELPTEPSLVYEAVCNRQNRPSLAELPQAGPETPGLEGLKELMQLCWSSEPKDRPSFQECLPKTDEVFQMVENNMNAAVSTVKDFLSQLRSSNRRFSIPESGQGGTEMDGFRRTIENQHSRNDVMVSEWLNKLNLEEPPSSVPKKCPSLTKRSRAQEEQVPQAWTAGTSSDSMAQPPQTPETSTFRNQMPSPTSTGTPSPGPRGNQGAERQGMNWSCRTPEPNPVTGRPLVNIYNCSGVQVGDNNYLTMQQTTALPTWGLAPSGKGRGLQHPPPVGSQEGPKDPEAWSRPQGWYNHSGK
Sequence of Cyclin-dependent kinase 5/CDK5 activator 1 (Homo sapiens) (Q00535 whole entry): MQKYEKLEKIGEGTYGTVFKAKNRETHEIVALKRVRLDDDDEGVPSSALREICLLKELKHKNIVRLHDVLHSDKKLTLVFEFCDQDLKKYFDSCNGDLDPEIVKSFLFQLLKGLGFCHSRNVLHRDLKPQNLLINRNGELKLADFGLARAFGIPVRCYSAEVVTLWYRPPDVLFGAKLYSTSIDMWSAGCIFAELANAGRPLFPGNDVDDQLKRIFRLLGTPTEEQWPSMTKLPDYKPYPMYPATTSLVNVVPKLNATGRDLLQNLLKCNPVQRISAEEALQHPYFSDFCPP
Sequence of Cyclin-dependent kinase 5/CDK5 activator 1 (Homo sapiens) (Q15078 99-307 partner limits assumed): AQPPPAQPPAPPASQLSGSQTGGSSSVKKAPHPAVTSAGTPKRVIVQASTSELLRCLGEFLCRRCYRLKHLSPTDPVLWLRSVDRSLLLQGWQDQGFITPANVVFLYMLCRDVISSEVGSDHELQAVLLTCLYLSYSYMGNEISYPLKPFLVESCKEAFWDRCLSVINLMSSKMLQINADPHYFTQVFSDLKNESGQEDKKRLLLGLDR
Sequence of Aurora kinase B (Homo sapiens) (Q96GD4 whole entry): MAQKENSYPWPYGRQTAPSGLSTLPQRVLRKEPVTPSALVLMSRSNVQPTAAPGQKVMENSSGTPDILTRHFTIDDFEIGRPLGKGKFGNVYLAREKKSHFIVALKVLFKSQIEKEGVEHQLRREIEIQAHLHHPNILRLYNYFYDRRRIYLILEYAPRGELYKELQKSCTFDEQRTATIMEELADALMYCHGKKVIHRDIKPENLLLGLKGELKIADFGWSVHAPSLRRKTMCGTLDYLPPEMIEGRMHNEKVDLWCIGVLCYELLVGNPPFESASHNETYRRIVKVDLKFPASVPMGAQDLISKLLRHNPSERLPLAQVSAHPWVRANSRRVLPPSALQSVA
Sequence of Serine/threonine-protein kinase pim-1 (Homo sapiens) (P11309 whole entry, looked up): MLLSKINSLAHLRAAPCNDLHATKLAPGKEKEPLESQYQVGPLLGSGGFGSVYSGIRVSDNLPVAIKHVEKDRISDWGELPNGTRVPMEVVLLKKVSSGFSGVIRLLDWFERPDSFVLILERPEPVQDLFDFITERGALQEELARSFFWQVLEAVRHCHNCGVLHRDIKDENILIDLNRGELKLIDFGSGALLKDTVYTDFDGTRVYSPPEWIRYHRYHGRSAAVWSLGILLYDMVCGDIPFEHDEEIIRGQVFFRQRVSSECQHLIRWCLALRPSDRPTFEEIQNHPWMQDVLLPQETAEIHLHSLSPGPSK

`O=C1OC2(C(=O)Nc3ccccc32)C2=C1NCCS2(=O)=O` (stereo not drawn): the Activity in assay [1], in assay [2], in assay [4], in assay [7], in [8] and in [9] was above 60% throughout. For the same compound, the Activity in assay [10], in assay [13], in assay [14], in assay [16] and in [18] was above 60% in each case. Further, the outcome in [3], in assay [5], in assay [6], in assay [11], in assay [12] and in [15] was inactive. Moreover, the outcome in assay [17] was inactive.

Values taken from ChEMBL document CHEMBL4118034, “Orbicularisine: A Spiro-Indolothiazine Isolated from Gills of the Tropical Bivalve Codakia orbicularis” (J Nat Prod, 2017).
